Test results taken from ChEMBL document CHEMBL1142696, “Design and synthesis of melanocortin peptides with candidacidal and anti-TNF-alpha properties” (2005).
Non-standard residues stand in square brackets, D forms with d. Residues, ends and D or L forms follow the SMILES beside them. d2Nal = N[C@H](Cc1ccc2ccccc2c1)C(=O)O

Legend:
PBMC = assay: Inhibition of tumor necrosis factor alpha release by endotoxin stimulated human peripheral blood mononuclear cells at 1e-4 M; type: functional
In short: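 Human PBMC from five normal donors, isolated by Ficoll-Hypaque density centrifugation, washed in PBS and kept in RPMI 1640 with HEPES, glutamine, 10% FCS and penicillin/streptomycin. Cells at 2.5 × 10^5 per well were held 24 h at 37 °C, 5% CO2 with E. coli 055:B5 endotoxin 1 ng/mL plus peptide 10^-4 M. Supernatant TNF-α measured by immunoassay; % inhibition versus saline control, mean ± SD.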

Candida albicans = assay: Inhibition of Candida albicans colony forming units (CFU) at 1e-4 M compound; type: functional
In short: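 Six C. albicans isolates (five clinical, ATCC 24433), grown 48 h at 32 °C in Sabouraud-dextrose broth, washed and held in distilled water. 1 × 10^6 cells exposed to peptide at 10^-4 M final, 2 h at 37 °C; water controls. Diluted, plated on blood agar for 48 h at 37 °C, colonies counted manually. Kill = 100 − (test CFU/control CFU × 100). Triplicates, two independent experiments.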

Row | Compound | Inhibition (PBMC) | Inhibition (Candida albicans)
1 | CC(C)[C@H](NC(=O)[C@H](Cc1ccccc1)NC(=O)[C@H](CCCCN)NC(=O)CNC(=O)[C@H](Cc1c[nH]c2ccccc12)NC(=O)[C@H](CCCN=C(N)N)NC(=O)[C@@H](Cc1ccc2ccccc2c1)NC(=O)[C@H](C)N)C(N)=O | <10% | 62.8%
2 | NC(=O)[C@H](Cc1c[nH]c2ccccc12)NC(=O)[C@H](CCCN=C(N)N)NC(=O)[C@@H](Cc1ccc2ccccc2c1)NC(=O)[C@@H](N)Cc1c[nH]cn1 | 13.9% | 43%
3 | CC(C)[C@H](NC(=O)[C@H](Cc1ccccc1)NC(=O)[C@H](CCCCN)NC(=O)CNC(=O)[C@H](Cc1c[nH]c2ccccc12)NC(=O)[C@H](C)NC(=O)[C@@H](Cc1ccc2ccccc2c1)NC(=O)[C@@H](N)Cc1c[nH]cn1)C(N)=O | 23% | 95.7%
4 | CC(C)[C@H](NC(=O)[C@H](Cc1ccccc1)NC(=O)[C@H](CCCCN)NC(=O)CNC(=O)[C@H](C)NC(=O)[C@H](CCCN=C(N)N)NC(=O)[C@@H](Cc1ccc2ccccc2c1)NC(=O)[C@@H](N)Cc1c[nH]cn1)C(N)=O | 18.1% | 24.9%
5 | CC(C)[C@H](NC(=O)[C@H](Cc1ccccc1)NC(=O)[C@H](CCCCN)NC(=O)CNC(=O)[C@H](Cc1c[nH]c2ccccc12)NC(=O)[C@H](CCCN=C(N)N)NC(=O)[C@H](N)Cc1ccc2ccccc2c1)C(N)=O | <10% | 51.4%
6 | CC(C)[C@H](NC(=O)[C@H](Cc1ccccc1)NC(=O)[C@H](CCCCN)NC(=O)CN)C(N)=O (H-GKFV-NH2) | <10% | 5%
7 | CC(C)[C@H](NC(=O)[C@H](Cc1ccccc1)NC(=O)[C@H](CCCCN)NC(=O)CNC(=O)[C@H](Cc1c[nH]c2ccccc12)NC(=O)[C@H](CCCN=C(N)N)NC(=O)[C@H](C)NC(=O)[C@@H](N)Cc1c[nH]cn1)C(N)=O (H-HARWGKFV-NH2) | <10% | 49.9%
8 | CC(C)[C@H](NC(=O)[C@H](Cc1ccccc1)NC(=O)[C@H](CCCCN)NC(=O)CNC(=O)[C@H](Cc1c[nH]c2ccccc12)NC(=O)[C@H](CCCNC(=N)N)NC(=O)[C@H](Cc1ccccc1)NC(=O)[C@@H](N)Cc1cnc[nH]1)C(N)=O (H-HFRWGKFV-NH2) | <10% | 90.8%
9 | CC(C)[C@H](NC(=O)[C@@H]1CCCN1C(=O)[C@H](CCCCN)NC(=O)CNC(=O)[C@H](Cc1c[nH]c2ccccc12)NC(=O)[C@H](CCCN=C(N)N)NC(=O)[C@H](Cc1ccccc1)NC(=O)[C@@H](N)Cc1c[nH]cn1)C(N)=O (H-HFRWGKPV-NH2) | 12.3% | 59.4%
10 | CC(C)[C@H](NC(=O)[C@H](Cc1ccccc1)NC(=O)[C@H](CCCCN)NC(=O)CNC(=O)[C@H](Cc1c[nH]c2ccccc12)NC(=O)[C@H](CCCN=C(N)N)NC(=O)[C@@H](Cc1ccc2ccccc2c1)NC(=O)[C@@H](N)Cc1c[nH]cn1)C(N)=O (H-H[d2Nal]RWGKFV-NH2) | 18.7% | 99.8%
11 | CC(C)[C@H](NC(=O)[C@@H]1CCCN1C(=O)[C@H](CCCCN)NC(=O)CNC(=O)[C@H](Cc1c[nH]c2ccccc12)NC(=O)[C@H](CCCN=C(N)N)NC(=O)[C@@H](Cc1ccc2ccccc2c1)NC(=O)[C@@H](N)Cc1c[nH]cn1)C(N)=O (H-H[d2Nal]RWGKPV-NH2) | 41.8% | 95.3%
12 | CC(C)[C@H](NC(=O)[C@H](Cc1ccccc1)NC(=O)[C@@H](N)CCCCN)C(N)=O (H-Lys-Phe-Val-NH2) | <10% | 2.7%
13 | CC(C)[C@H](NC(=O)[C@H](Cc1ccccc1)NC(=O)[C@H](CCCCN)NC(=O)CNC(=O)[C@H](Cc1c[nH]c2ccccc12)NC(=O)[C@@H](N)CCCN=C(N)N)C(N)=O (H-RWGKFV-NH2) | <10% | 19.3%
14 | CC(C)[C@H](NC(=O)[C@H](Cc1ccccc1)NC(=O)[C@H](CCCCN)NC(=O)CNC(=O)[C@@H](N)Cc1c[nH]c2ccccc12)C(N)=O (H-WGKFV-NH2) | <10% | 5.7%
